Laboratory results reported in ChEMBL document CHEMBL3393006, “A new iridoid, verbascoside and derivatives with inhibitory activity against Taq DNA polymerase” (Bioorg Med Chem Lett, 2015).
Calls of active or inactive are those of the source. The calls are words filed in the database; no cut-off is given here.

Biological target: not listed separately
Assay: (§1) Inhibition of Thermus aquaticus DNA polymerase by PCR analysis
Procedure, shortened: (§2)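 Taq DNA polymerase (2.5 U) run in PCR mix of 40 mM Tris-acetate pH 8.3, 15 mM MgCl2, […], 2.5 mM each dNTP. Compounds were dissolved in DMSO and tested at varying concentrations, with 1:2 serial dilutions. Cycling was 35 cycles: 95 °C 1 min, 56 °C annealing, 72 °C 90 s. Read-out was densitometry of ethidium bromide-stained agarose gel bands. IC50 was interpolated from plots of activity versus inhibitor concentration.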

| SMILES | IC50 [µM] |
| --- | --- |
| CC(C)(C)[Si](C)(C)OC[C@]12O[C@H]1[C@H](O[Si](C)(C)C(C)(C)C)[C@@H]1C=CO[C@@H](O[C@@H]3O[C@H](CO)[C@@H](O)[C@H](O)[C@H]3O)[C@@H]12 | 78.1 |
| CC(C)(C)[Si](C)(C)OC[C@H]1O[C@@H](O[C@@H]2OC=C[C@H]3[C@@H](O[Si](C)(C)C(C)(C)C)[C@@H]4O[C@]4(CO[Si](C)(C)C(C)(C)C)[C@@H]23)[C@H](O)[C@@H](O)[C@@H]1O | 5.57 |
| OCC1O[C@@H](O[C@@H]2OC=C[C@H]3[C@@H](O)[C@@H]4O[C@]4(CO)[C@@H]23)C(O)C(O)[C@@H]1O (single isomer, unassigned) | 21.6 |

Test system: Thermus aquaticus
Assay: as §1
Procedure, shortened: as §2

| SMILES | inhibition |
| --- | --- |
| CC(=O)OC[C@H]1O[C@@H](O[C@@H]2OC=C[C@H]3[C@@H](OC(C)=O)[C@@H]4O[C@]4(COC(C)=O)[C@@H]23)[C@H](O)[C@@H](O)[C@@H]1O | inactive |
| O=C(OC[C@H]1O[C@@H](O[C@@H]2OC=C[C@H]3[C@@H](OC(=O)c4ccccc4)[C@@H]4O[C@]4(COC(=O)c4ccccc4)[C@@H]23)[C@H](O)[C@@H](OC(=O)c2ccccc2)[C@@H]1OC(=O)c1ccccc1)c1ccccc1 | inactive |
| CC(=O)OC[C@]12O[C@H]1[C@H](O)[C@@H]1C=CO[C@@H](O[C@@H]3O[C@H](CO)[C@@H](O)[C@H](O)[C@H]3O)[C@@H]12 | inactive |
| CC(=O)OC[C@H]1O[C@@H](O[C@@H]2OC=C[C@H]3[C@@H](OC(C)=O)[C@@H]4O[C@]4(COC(C)=O)[C@@H]23)[C@H](OC(C)=O)[C@@H](OC(C)=O)[C@@H]1OC(C)=O | inactive |
| CC(C)(C)[Si](OC[C@H]1O[C@@H](O[C@@H]2OC=C[C@H]3[C@@H](O[Si](c4ccccc4)(c4ccccc4)C(C)(C)C)[C@@H]4O[C@]4(CO[Si](c4ccccc4)(c4ccccc4)C(C)(C)C)[C@@H]23)[C@H](O)[C@@H](O)[C@@H]1O)(c1ccccc1)c1ccccc1 | inactive |
| CC(C)(C)[Si](OC[C@H]1O[C@@H](O[C@@H]2OC=C[C@H]3[C@@H](O[Si](c4ccccc4)(c4ccccc4)C(C)(C)C)[C@@H]4O[C@]4(CO[Si](c4ccccc4)(c4ccccc4)C(C)(C)C)[C@@H]23)[C@H](O)[C@@H](O[Si](c2ccccc2)(c2ccccc2)C(C)(C)C)[C@@H]1O)(c1ccccc1)c1ccccc1 | inactive |
